The results in this text go back to ChEMBL document CHEMBL3272112, “Cycloalkanones. 8. Hypocholesterolemic activity of long-chain ketones related to pentadecanone” (J Med Chem, 1976).

Data set [1] concerns Rattus norvegicus. Nature of the data set: Hypocholesterolemic activity in Sprague-Dawley rat assessed as serum cholesterol level at 10 mg/kg/day, po administered via intubation measured on day 4 by Liebermann-Burchard method relative to control. The data set is classed as functional. The procedure, abridged:
(§1)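 Male Sprague-Dawley rats given compound homogenized in 1% CMC once daily at 11:00 a.m. by oral intubation needle (0.2 cc), doses calculated on weekly body weights; tail-vein blood drawn 24 h after last dose; nonhemolyzed serum (30 μ) assayed by modified Liebermann-Burchard method; N = 8; % of control, mean ± SD; Student's t test.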

For data set [2], the system named is Rattus norvegicus. The experiment in a line: Hypocholesterolemic activity in Sprague-Dawley rat assessed as serum cholesterol level at 10 mg/kg/day, po administered via intubation measured on day 10 by Liebermann-Burchard method relative to control. The data set is classed as functional. The procedure, abridged: as §1
The test system of data set [3] is Rattus norvegicus. Nature of the data set: Hypocholesterolemic activity in Sprague-Dawley rat assessed as serum cholesterol level at 10 mg/kg/day, po administered via intubation measured on day 16 by Liebermann-Burchard method relative to control. The data set is classed as functional. Put shortly:
as §1

Data set [4] relates to Rattus norvegicus. Nature of the data set: Toxicity in Sprague-Dawley rat assessed as increase in body weight at 10 mg/kg/day measured on day 10 (reference value: 160 +/- 13%). Format: organism-based. To be noted: in vivo.
The subject of data set [5] is Rattus norvegicus. The experiment in a line: Toxicity in Sprague-Dawley rat assessed as increase in body weight at 10 mg/kg/day measured on day 16 (reference value: 195 +/- 16%). The data set is classed as organism-based. To be noted: in vivo.
In data set [6] the test system is Rattus norvegicus. Nature of the data set: Uterotrophic activity in ovariectomized weaned Sprague-Dawley rat assessed as uterine weight at 10 ug/kg/day measured after 3 days (reference value: 100 +/- 15%). Format: ADME, organism-based, Uterus. As to conditions: in vivo, 0.01 mg/kg, 72 h. Put shortly: (§2)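 Weaned rats were ovariectomized and left untreated for 3 days. They were then dosed for 3 days with 17-ethinylestradiol 10 µg/kg/day or test compound 10 mg/kg/day, with 1% CMC as the vehicle control. Rats were then killed and the uterus removed, trimmed and weighed. Results are % of control uterine weight, mean ± SD; N = 7; Student's t test.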

The test system of data set [7] is Rattus norvegicus. The experiment in a line: Uterotrophic activity in ovariectomized weaned Sprague-Dawley rat assessed as uterine weight at 10 mg/kg/day measured after 3 days (reference value: 100 +/- 15%). Format: ADME, organism-based, Uterus. To be noted: in vivo, 72 h. The procedure, abridged: as §2

In the case of `CCCCCCCCCCCCCC(=O)CC`, the Activity in data set [1] is 64%; in data set [2] it was 83%; in data set [3], 92%; in data set [4], 167%; in data set [5] it was 212%.

On to `CCCCCCCCCCCCC(=O)CCC`, for which the Activity was 65% in data set [1]; 89% in data set [2]; 103% in data set [3]; 175% in data set [4]; 213% in data set [5].

Regarding `CCCCCCCCCCCC(=O)CCCC`, the Activity in data set [1] is 63%; in data set [2] it was 89%; in data set [3] it was 94%; in data set [4], 165%; in data set [5], 206%.

With `C#C[C@]1(O)CC[C@H]2[C@@H]3CCc4cc(O)ccc4[C@H]3CC[C@@]21C` [ETHINYL ESTRADIOL], in data set [6], the Activity amounted to 372%.

Take `CCCCCCCCCCCCCC(C)=O`: the Activity worked out at 114% in data set [1]; 113% in data set [2]; 98% in data set [3]; 156% in data set [4]; 233% in data set [5].

For `CCCCCCCCCCCCCCCCC(C)=O`, the Activity in data set [1] is 79%; in data set [2], 86%; in data set [3] it was 73%; in data set [4], 175%; in data set [5], 242%.

Take `CCCCCCCCC(=O)CCCCCCC`: the Activity in data set [1] was 102%; in data set [2] it was 97%; in data set [3] it was 72%; in data set [4] it was 167%; in data set [5] it was 209%.

As to `CCOC(=O)C(C)(C)Oc1ccc(Cl)cc1` [CLOFIBRATE], the Activity is reported as 100% in data set [1], 98% in data set [2] and 106% in data set [3].

Take `CCCCCCCCCCCCCCCC(C)=O`: the Activity in data set [1] was found to be 83%; in data set [2] it was 75%; in data set [3], 74%; in data set [4], 165%; in data set [5], 229%; in data set [7] it was 76%.

Take `CCCCCCCCCCC(=O)CCCCC`: the Activity turned out to be 70% in data set [1]; 92% in data set [2]; 100% in data set [3]; 168% in data set [4]; 209% in data set [5].

For the compound `CCCCCCCCCC(=O)CCCCCC`, the Activity in data set [1] amounted to 89%; in data set [2], 89%; in data set [3] it was 77%; in data set [4], 169%; in data set [5], 207%.
